Key:
[1] = target: T1, Delta-type opioid receptor (Homo sapiens, UniProt P41143); test: Displacement of [3H]DPDPE from human delta opioid receptor expressed in HN9.10 cells; assay type: cell-based
Summary of the method: (§1)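 Membranes (50 µg) from HN9.10 neuroblastoma cells stably expressing rat MOR or human DOR. Buffer was 50 mM Tris pH 7.4 with bacitracin, bestatin, captopril, PMSF and 1 mg/mL BSA. Radioligand was [3H]DAMGO (MOR) or [3H]DPDPE (DOR), each 1.0 nM, with 10 test concentrations. Incubated 3 h at 25 °C, in duplicate. Nonspecific binding with 10 µM naloxone. Filtration, then scintillation counting.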

Mu-type opioid receptor [2] = target: T2, Mu-type opioid receptor (Rattus norvegicus, UniProt P33535); test: Displacement of [3H]DAMGO from rat mu opioid receptor expressed in HN9.10 cells; assay type: cell-based; summary of the method: as §1
T2 sequence (P33535 whole entry): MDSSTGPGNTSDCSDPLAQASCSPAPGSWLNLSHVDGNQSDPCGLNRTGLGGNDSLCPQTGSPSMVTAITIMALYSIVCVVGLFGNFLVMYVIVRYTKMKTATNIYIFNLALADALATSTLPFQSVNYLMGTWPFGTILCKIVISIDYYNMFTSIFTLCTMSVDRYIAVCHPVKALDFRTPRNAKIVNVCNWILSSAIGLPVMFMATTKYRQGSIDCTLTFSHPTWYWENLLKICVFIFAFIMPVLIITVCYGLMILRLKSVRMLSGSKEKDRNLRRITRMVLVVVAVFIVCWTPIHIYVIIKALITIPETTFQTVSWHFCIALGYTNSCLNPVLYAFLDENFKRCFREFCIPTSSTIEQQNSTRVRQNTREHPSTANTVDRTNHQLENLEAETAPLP

[3] = target: T3, Cholecystokinin receptor type A (Homo sapiens, UniProt P32238); test: Displacement of [125I]CCK8 from human CCK1 receptor expressed in HEK293 cells; assay type: cell-based
T3 sequence (P32238 whole entry): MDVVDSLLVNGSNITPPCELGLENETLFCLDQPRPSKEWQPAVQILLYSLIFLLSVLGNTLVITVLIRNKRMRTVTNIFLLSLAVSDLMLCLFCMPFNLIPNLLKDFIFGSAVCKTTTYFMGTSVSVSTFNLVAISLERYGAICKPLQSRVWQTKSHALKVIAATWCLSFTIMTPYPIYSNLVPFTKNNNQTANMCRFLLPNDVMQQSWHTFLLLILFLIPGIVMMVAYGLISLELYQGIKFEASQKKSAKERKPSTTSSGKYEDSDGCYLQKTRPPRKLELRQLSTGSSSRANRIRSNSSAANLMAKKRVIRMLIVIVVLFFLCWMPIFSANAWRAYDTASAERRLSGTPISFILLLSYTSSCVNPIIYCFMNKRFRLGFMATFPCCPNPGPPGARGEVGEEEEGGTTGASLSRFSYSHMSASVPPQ

[4] = target: T4, Gastrin/cholecystokinin type B receptor (Homo sapiens, UniProt P32239); test: Displacement of [125I]CCK8 from human CCK2 receptor expressed in HEK293 cells; assay type: cell-based
T4 sequence (P32239 whole entry): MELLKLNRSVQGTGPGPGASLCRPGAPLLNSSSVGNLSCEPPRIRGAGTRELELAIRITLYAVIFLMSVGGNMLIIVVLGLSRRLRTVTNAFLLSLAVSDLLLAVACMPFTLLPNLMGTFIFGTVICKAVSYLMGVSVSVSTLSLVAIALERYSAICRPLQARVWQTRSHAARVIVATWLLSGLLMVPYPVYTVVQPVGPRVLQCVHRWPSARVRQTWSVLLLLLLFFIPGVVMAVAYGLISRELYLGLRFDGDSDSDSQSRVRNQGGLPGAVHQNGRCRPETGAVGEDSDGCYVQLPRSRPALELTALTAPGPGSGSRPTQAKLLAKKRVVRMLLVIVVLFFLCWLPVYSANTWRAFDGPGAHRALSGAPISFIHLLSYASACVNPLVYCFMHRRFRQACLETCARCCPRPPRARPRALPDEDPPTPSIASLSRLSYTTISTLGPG

[5] = target: T1, Delta-type opioid receptor; test: Inhibition of [35S]GTP-gamma-S binding to human delta opioid receptor expressed in CHO cells; assay type: functional, cell-based
Summary of the method: (§2)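 CHO-expressed receptor membranes (10 µg) in 50 mM HEPES pH 7.4 with EDTA, 5 mM MgCl2, 30 µM GDP, DTT, 100 mM NaCl, PMSF, BSA and 0.1 nM [35S]GTPγS. Test drug at various concentrations, duplicate or triplicate, 90 min at 30 °C. Nonspecific binding with 10 µM GTPγS.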

Mu-type opioid receptor [6] = target: T2, Mu-type opioid receptor; test: (§3) Inhibition of [35S]GTP-gamma-S binding to rat mu opioid receptor expressed in CHO cells; assay type: functional, cell-based; summary of the method: as §2
[7] = target: Delta-type opioid receptor (Mus musculus, UniProt P32300); test: Agonist activity at delta opioid receptor by inhibition of muscle contraction in electrically stimulated isolated mouse vas deferens; assay type: functional, tissue-based
Delta-type opioid receptor (Mus musculus, UniProt P32300), sequence (P32300 whole entry): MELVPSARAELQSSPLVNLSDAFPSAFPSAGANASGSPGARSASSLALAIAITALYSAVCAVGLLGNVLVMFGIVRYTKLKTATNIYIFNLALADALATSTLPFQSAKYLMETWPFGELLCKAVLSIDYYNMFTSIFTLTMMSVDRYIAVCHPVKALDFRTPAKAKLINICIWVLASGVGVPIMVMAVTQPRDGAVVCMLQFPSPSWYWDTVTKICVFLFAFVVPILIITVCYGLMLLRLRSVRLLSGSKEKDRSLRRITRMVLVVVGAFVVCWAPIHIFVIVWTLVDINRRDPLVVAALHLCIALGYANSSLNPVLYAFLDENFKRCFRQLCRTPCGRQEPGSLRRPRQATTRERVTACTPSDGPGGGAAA
Summary of the method: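 Male ICR mouse vasa deferentia in 20-mL baths, 0.5 g tension, oxygenated Mg-free Krebs at 37 °C; field stimulation 0.1 Hz, 2.0 ms single pulses, supramaximal voltage. Tissue integrity checked with DPDPE (10 nM). Compound added cumulatively until maximal inhibition. Inhibition taken as mean contraction height for 1 min before dosing versus height 3 min after. IC50 from Hill-equation fit by nonlinear least squares.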

Mu-type opioid receptor [8] = target: Mu-type opioid receptor (Cavia porcellus, UniProt P97266); test: Agonist activity at mu opioid receptor by inhibition of muscle contraction in electrically stimulated isolated guinea pig ileum; assay type: functional, tissue-based
Mu-type opioid receptor (Cavia porcellus, UniProt P97266), sequence (P97266 whole entry): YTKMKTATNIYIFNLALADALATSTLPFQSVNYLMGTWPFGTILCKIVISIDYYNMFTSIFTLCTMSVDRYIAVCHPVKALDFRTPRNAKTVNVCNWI
Summary of the method: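 Longitudinal muscle–myenteric plexus strips from male Hartley guinea pig ileum, 1 g tension, oxygenated Krebs at 37 °C, 15 min equilibration. Stimulated at 0.1 Hz, 0.4 ms, supramaximal voltage. Integrity checked with PL-017 (10 nM). Compound added until maximal inhibition. Inhibition taken as contraction height 1 min before versus 3 min after dosing. IC50 from Hill-equation fit.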

[9] = target: Mu-type opioid receptor (Rattus norvegicus) (UniProt P33535); test: as §3; assay type: functional, cell-based; summary of the method: as §2
Mu-type opioid receptor (Rattus norvegicus), sequence (P33535 whole entry): as the sequence (P33535 whole entry) above

[10] = target: Cholecystokinin receptor (Homo sapiens) (UniProt P32239+P32238); test: Agonist activity at CCK receptor of guinea pig ileum at 1 uM; assay type: functional, tissue-based; settings: Cavia porcellus, target entry is the homologue from another species
Summary of the method: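 Guinea pig ileum LMMP strips (male Hartley), 20-mL baths, 1 g tension, oxygenated Krebs bicarbonate buffer, 37 °C. Tissue first challenged with 67 mM KCl to set maximal contraction. Test compound added to the bath; agonist activity taken as contraction height as a percentage of the maximal KCl contraction (A50).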

T1 sequence (P41143 whole entry): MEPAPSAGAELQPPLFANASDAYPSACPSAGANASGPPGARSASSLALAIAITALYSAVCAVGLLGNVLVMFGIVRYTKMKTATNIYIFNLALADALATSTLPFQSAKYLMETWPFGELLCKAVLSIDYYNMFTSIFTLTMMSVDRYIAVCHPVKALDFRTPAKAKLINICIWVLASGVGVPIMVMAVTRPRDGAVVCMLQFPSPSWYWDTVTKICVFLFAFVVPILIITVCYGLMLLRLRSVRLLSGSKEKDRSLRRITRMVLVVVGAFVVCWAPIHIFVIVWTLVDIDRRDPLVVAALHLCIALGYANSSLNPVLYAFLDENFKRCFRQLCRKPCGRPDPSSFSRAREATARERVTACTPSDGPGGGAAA

| SMILES | Ki [1] [µM] | Ki (Mu-type opioid receptor [2]) [µM] | IC50 [7] [µM] | IC50 (Mu-type opioid receptor [8]) [µM] | IC50 [1] [µM] | IC50 (Mu-type opioid receptor [2]) [µM] | IC50 [3] [µM] | Ki [3] [µM] | IC50 [4] [µM] | Ki [4] [µM] | EC50 [5] [µM] | EC50 (Mu-type opioid receptor [6]; read-out: EC50) [µM] | also measured |
| --- | --- | --- | --- | --- | --- | --- | --- | --- | --- | --- | --- | --- | --- |
| CC(=O)N[C@@H](Cc1c[nH]c2ccccc12)C(=O)N[C@@H](CCCCNC(=O)Nc1ccccc1Cl)C(=O)N[C@@H](CC(=O)O)C(=O)N(C)[C@@H](Cc1ccccc1)C(=O)NNC(=O)[C@H](Cc1ccccc1)NC(=O)CNC(=O)[C@@H](C)NC(=O)[C@@H](N)Cc1ccc(O)cc1 | 0.00048 | 0.00092 | 0.026 | 0.2 | – | – | – | – | – | – | – | – | Log IC50 [1]: -8.95; Log IC50 (Mu-type opioid receptor [2]): -8.67; Ki ([3]; hek293): 1 µM; Log IC50 ([3]; hek293): -5.99; Ki ([4]; hek293): 1.7 µM; Log IC50 ([4]; hek293): -5.76; EC50 ([5]; cho): 0.0013 µM; EC50 (Mu-type opioid receptor [6]; cho, read-out: EC50): 0.015 µM |
| CCCC[C@H](NC(=O)[C@@H](Cc1c[nH]c2ccccc12)NC(=O)OC1C2CC3CC(C2)CC1C3)C(=O)N[C@@H](CC(=O)O)C(=O)N[C@@H](Cc1ccccc1)C(=O)NNC(=O)[C@H](Cc1ccccc1)NC(=O)CNC(=O)[C@@H](C)NC(=O)[C@@H](N)Cc1ccc(O)cc1 (stereo not given in full) | 0.0034 | 0.016 | 0.084 | 1.2 | 0.00776 | 0.0372 | 0.575 | 0.56 | 0.933 | 0.93 | 0.0056 | 0.24 | – |
| CCCC[C@H](NC(=O)[C@@H](Cc1c[nH]c2ccccc12)NC(=O)OC(C)(C)C)C(=O)N[C@@H](CC(=O)O)C(=O)N[C@@H](Cc1ccccc1)C(=O)NNC(=O)[C@H](Cc1ccccc1)NC(=O)CNC(=O)[C@@H](C)NC(=O)[C@@H](N)Cc1ccc(O)cc1 | 0.045 | 0.031 | 0.024 | 0.46 | 0.0933 | 0.0646 | 35.5 | > 10 | 10 | > 10 | 0.074 | 0.21 | – |
| CCCC[C@H](NC(=O)[C@H](Cc1c[nH]c2ccccc12)NC(C)=O)C(=O)N[C@@H](CC(=O)O)C(=O)N[C@@H](Cc1ccccc1)C(=O)NNC(=O)[C@H](Cc1ccccc1)NC(=O)CNC(=O)[C@@H](C)NC(=O)[C@@H](N)Cc1ccc(O)cc1 | 0.023 | 0.026 | 0.036 | 0.028 | 0.0537 | 0.0617 | – | – | 1.32 | 1.3 | 0.054 | 0.076 | – |
| CCCC[C@H](NC(=O)[C@H](CC(=O)O)NC(=O)[C@H](Cc1ccccc1)NN[C@@H](Cc1ccccc1)C(=O)NCC(=O)N[C@H](C)C(=O)N[C@@H](Cc1ccc(O)cc1)C(=O)O)C(=O)N[C@H](Cc1cn(C(=O)OC2C3CC4CC(C3)CC2C4)c2ccccc12)C(=O)O (stereo not given in full) | – | – | – | – | – | – | – | – | – | – | – | – | Emax [5]: 61%; Emax [9]: 60%; Activity [10]: 0% |
| CCCC[C@H](NC(=O)[C@H](N)Cc1c[nH]c2ccccc12)C(=O)N[C@@H](CC(=O)O)C(=O)N[C@@H](Cc1ccccc1)C(=O)NNC(=O)[C@H](Cc1ccccc1)NC(=O)CNC(=O)[C@@H](C)NC(=O)[C@@H](N)Cc1ccc(O)cc1 | 0.0014 | 0.00051 | 0.026 | 0.081 | 0.00324 | 0.0012 | 10.2 | 10 | 9.33 | 9.3 | 0.0094 | 0.0096 | EC50 (Mu-type opioid receptor [6]; read-out: Log EC50 (converted)): 0.00977 µM |
| CCCC[C@H](NC(=O)[C@H](Cc1c[nH]c2ccccc12)NC(C)=O)C(=O)N[C@@H](CC(=O)O)C(=O)N(C)[C@@H](Cc1ccccc1)C(=O)NNC(=O)[C@H](Cc1ccccc1)NC(=O)CNC(=O)[C@@H](C)NC(=O)[C@@H](N)Cc1ccc(O)cc1 | 0.0052 | 0.0053 | 0.0051 | 0.062 | – | – | – | – | – | – | – | – | Log IC50 [1]: -7.97; Log IC50 (Mu-type opioid receptor [2]): -7.96; EC50 ([5]; cho): 0.00053 µM; EC50 (Mu-type opioid receptor [6]; cho, read-out: EC50): 0.0052 µM |
| CCCC[C@H](NC(=O)[C@H](Cc1c[nH]c2ccccc12)NC(=O)OC(C)(C)C)C(=O)N[C@@H](CC(=O)O)C(=O)N[C@@H](Cc1ccccc1)C(=O)NNC(=O)[C@H](Cc1ccccc1)NC(=O)CNC(=O)[C@@H](C)NC(=O)[C@@H](N)Cc1ccc(O)cc1 | 0.059 | 0.024 | 0.23 | 0.055 | 0.138 | 0.055 | 4.07 | 4.1 | 3.98 | 3.8 | 0.027 | 0.0095 | – |
| CCCC[C@H](NC(=O)[C@@H](Cc1c[nH]c2ccccc12)NC(=O)OC12CC3CC(CC(C3)C1)C2)C(=O)N[C@@H](CC(=O)O)C(=O)N[C@@H](Cc1ccccc1)C(=O)NNC(=O)[C@H](Cc1ccccc1)NC(=O)CNC(=O)[C@@H](C)NC(=O)[C@@H](N)Cc1ccc(O)cc1 | 0.00023 | 0.088 | 0.038 | 0.64 | 0.000417 | 0.195 | 0.851 | 0.84 | 0.562 | 0.56 | 0.027 | 0.01 | – |
| CCCC[C@@H](C(=O)N[C@@H](CC(=O)O)C(=O)N[C@@H](Cc1ccccc1)C(=O)NNC(=O)[C@H](Cc1ccccc1)NC(=O)CNC(=O)[C@@H](C)NC(=O)[C@@H](N)Cc1ccc(O)cc1)N(C)C(=O)[C@@H](Cc1c[nH]c2ccccc12)NC(=O)OC(C)(C)C | 0.00082 | 0.02 | 0.042 | – | 0.002 | 0.0479 | 1.91 | 1.9 | 1.55 | 1.5 | 0.026 | 0.00064 | – |

Reference: ChEMBL document CHEMBL1138152, “Design and synthesis of novel hydrazide-linked bifunctional peptides as delta/mu opioid receptor agonists and CCK-1/CCK-2 receptor antagonists” (J Med Chem, 2006)
